These results are taken from the RNAGym collection of RNA variant scans (doi:10.1126/science.aae0568).

B1: tRNA (parent)
chain: GUUCCGUUGGCGUAAUGGUAACGCGUCUCCCUCCUAAGGAGAAGACUGCGGGUUCGAGUCCCGUACGGAACG

This sample holds only a part of the variants without activity.

The series covers variants of B1. As to the kind of experiment: yeast fitness relative to wild type (ratio to wild type); higher = fitter; tRNA-Arg(CCU), competitive growth, 37 C, YPD. The method in brief:
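Amplicons of the tRNA-Arg(CCU) gene were sequenced, 100-nucleotide paired-end, from the start population and from each end population of a pooled yeast competition. The competition, in six parallel replicates, lasted 24 hours in YPD at 37°C. Fitness relative to wild type was calculated from changes in genotype frequencies. Genotypes had to have ≥ 100 starting reads, and estimates < 0.5 were set to 0.5.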
Take A21C C27G C46A C55G: the yeast fitness was at most 0.5.

Regarding A21C C34U U35C, the yeast fitness was at most 0.5.

For A21C C29G A36G C46U G58A, the yeast fitness is 0.535.

A21C C27U A45G: the yeast fitness turned out to be 0.584.

For A21C C61G G68A, the yeast fitness is at most 0.5. Then A21C C22A C24U A36C, with at most 0.5; and A21C G23C G52C A65C, with at most 0.5; and A21C C22U C31U C33U G67A, with at most 0.5.

In the case of A21C C31A C33G C46A, the yeast fitness is at most 0.5. Then A21C C24G G25C G44A C55G G56A, with at most 0.5; and A21C C24U C29U A36C, with at most 0.5. The value for A21C C22A A45U G67A was at most 0.5; that for A21C C34G G41C G67C was 0.653; that for A21C C34G C60A was at most 0.5. Regarding A21C C30A, the yeast fitness was determined as 0.802.

Turning to A21C C30U, the yeast fitness is 0.734. Take A21C C27A G50C: the yeast fitness is at most 0.5. As for A21C C24U U32A C61U, the yeast fitness is at most 0.5.

On to A21C C27U G68U, for which the yeast fitness worked out at 0.633. The value for A21C G25C A57G was 0.516; that for A21C C33A C61U was at most 0.5. The value for A21C C30U C62A was 0.644; that for A21C C34U C49U A69U was 0.53.

In the case of A21C C22G G38C A57C A65U, the yeast fitness is at most 0.5.

Regarding A21C C29A G52C, the yeast fitness came out at 0.566. On to A21C C29G U59C, for which the yeast fitness was at most 0.5.

Take A21C C30U A36C: the yeast fitness was at most 0.5. Take A21C C33G A37U U64G: the yeast fitness was determined as 0.617. For the variant A21C U26C C34G G44A C46A C55G G58A U59C A69U, the yeast fitness was determined as 0.625. In the case of A21C C27U G63A A65G, the yeast fitness was determined as 0.505. For the variant A21C G68C, the yeast fitness worked out at 0.67. Consider A21C C22G A57G, for which the yeast fitness is at most 0.5. With A21C C27U G41A, the yeast fitness was found to be 0.966. As to A21C C46U C61G, the yeast fitness is at most 0.5. On to A21C C55A, for which the yeast fitness came to 0.605.

With A21C C55U, the yeast fitness worked out at 0.712. With A21C C55G, the yeast fitness was at most 0.5. As for A21C G50C, the yeast fitness worked out at 0.584. Consider A21C G50A, for which the yeast fitness stood at 0.672. As to A21C U26C A40G U47C, the yeast fitness was at most 0.5. Consider A21C C31A C49U, for which the yeast fitness is 0.734. In the case of A21C G23A A37C U54C, the yeast fitness was at most 0.5.

Turning to A21C C24A C31A U47A, the yeast fitness was at most 0.5.

As to A21C G52C G67C, the yeast fitness is at most 0.5. As for A21C C24U A37C G39A C49G, the yeast fitness was at most 0.5. Regarding A21C C33U A36G G39A G44A C55G U59C, the yeast fitness was at most 0.5. The value for A21C C27A A37G A45C was 0.529; that for A21C A57U was 0.752. On to A21C C27A C49G A69C, for which the yeast fitness was at most 0.5. For the variant A21C G48A, the yeast fitness is 0.854. Consider A21C C30G A45G C66A, for which the yeast fitness is at most 0.5.

For A21C G23U U59G, the yeast fitness is at most 0.5.

As for A21C C22U C46U G48A G56A C60A C62A, the yeast fitness is at most 0.5. Consider A21C C34U G51C, for which the yeast fitness was at most 0.5. With A21C C24U G25C U26G U59A A70C, the yeast fitness was at most 0.5. Then A21C C22U A43U, with 0.538. As for A21C C27U A57U C62G C66U, the yeast fitness is at most 0.5.

Turning to A21C U26C, the yeast fitness was determined as 0.785. A21C A70U: the yeast fitness is 0.894. As to A21C A70G, the yeast fitness came to 0.861. The value for A21C C24U U32A A65C was at most 0.5; that for A21C C66U was 0.757.

Consider A21C C66G, for which the yeast fitness turned out to be 0.609.

On to A21C C31A U32G A40G, for which the yeast fitness was at most 0.5. For the variant A21C C33U C61A, the yeast fitness came to 0.593. In the case of A21C G44A U47C, the yeast fitness was determined as 0.51. In the case of A21C C62U A65C, the yeast fitness stood at 0.654.

For A21C G67U, the yeast fitness was found to be 0.656.

For the variant A21C C34G A43U, the yeast fitness is at most 0.5.

For A21C C33U, the yeast fitness is 0.687. As for A21C C29U C31G, the yeast fitness was at most 0.5. Regarding A21C A57U C60U C62U C66U, the yeast fitness was 0.612. Regarding A21C C34U A65U, the yeast fitness is at most 0.5. A21C G51A: the yeast fitness is 0.658. The value for A21C G51C was 0.528; that for A21C C27U G48C was 0.547; that for A21C G23A C49A was at most 0.5. Regarding A21C G44C A57G G68C, the yeast fitness was determined as 0.66.

As for A21C C22G A42C U47A, the yeast fitness was at most 0.5. For A21C C27A A45U U47G, the yeast fitness was at most 0.5. Take A21C G25C U26G U59A A70C: the yeast fitness worked out at 0.559. With A21C C60A A69G, the yeast fitness was at most 0.5. Regarding A21C G41C, the yeast fitness came to 0.695.

For the variant A21C C27U C61U G68A, the yeast fitness was at most 0.5.

Turning to A21C C24G C33A A37G A69C, the yeast fitness turned out to be 0.645. For A21C C31U G38A G39C C49G, the yeast fitness is at most 0.5.

A21C C34U C49U G63A A69U: the yeast fitness is at most 0.5.

With A21C C34G, the yeast fitness is 0.577. Then A21C C22A C34G G44C C62A, with 0.606; and A21C G23A C24U C31U C49U G67A, with at most 0.5. As to A21C C49U, the yeast fitness is 0.824. As to A21C C49A, the yeast fitness was 0.742. Take A21C C49G: the yeast fitness came to 0.732. With A21C C24U A36C A57U, the yeast fitness is at most 0.5. The value for A21C C22A C24U U32A C62G was at most 0.5; that for A21C G23A C46G U53C was 0.698; that for A21C A69U was 0.827. Take A21C U26A C46U C55U: the yeast fitness turned out to be 0.608. As for A21C C27U C34U G50C G52C C61U, the yeast fitness is at most 0.5. Take A21C C24U A36C: the yeast fitness amounted to 0.592. In the case of A21C G48C G56C, the yeast fitness is at most 0.5.

For A21C C31G C66U, the yeast fitness is at most 0.5.

In the case of A21C C30G C55G, the yeast fitness is at most 0.5. On to A21C C22G A42C U47A U64C, for which the yeast fitness was at most 0.5. Turning to A21C C29U U35A C61G, the yeast fitness came out at 0.707. For A21C A65U, the yeast fitness is 0.697. In the case of A21C A65G, the yeast fitness is 0.863. With A21C A65C, the yeast fitness is 0.677. Take A21C G23A A37C U54C A65G: the yeast fitness was at most 0.5. As for A21C C30G C34G, the yeast fitness amounted to 0.627. With A21C C22A U26C, the yeast fitness is at most 0.5. For A21C C22A C30U G48C, the yeast fitness was at most 0.5. As for A21C C24A G39A G56C A69U, the yeast fitness was at most 0.5. A21C U26G A43C: the yeast fitness was at most 0.5. The value for A21C G56A A57G C66U was at most 0.5; that for A21C C27U G50A was 0.571.

For the variant A21C G25C U26G U59G A65C, the yeast fitness is at most 0.5. Take A21C C49U A69U: the yeast fitness is 0.61. Consider A21C C55A A57U, for which the yeast fitness came to 0.535. Then A21C A69C A70U, with 0.686; and A21C C34U G56A, with 0.551; and A21C G44C G56A G63C G68A A69G, with at most 0.5. As to A21C G25C U26G U59A, the yeast fitness is at most 0.5. A21C U28A: the yeast fitness was 0.738. A21C C29U A57C A69U: the yeast fitness is at most 0.5. A21C U26G C34U A40G G51A: the yeast fitness was found to be 0.529. For A21C C31G, the yeast fitness is 0.657. Consider A21C C55G A57U G67A, for which the yeast fitness is at most 0.5. Regarding A21C G39A C49A, the yeast fitness was at most 0.5. Regarding A21C C29U C31G A43U A65C, the yeast fitness is at most 0.5.

Turning to A21C A57G G67A, the yeast fitness is at most 0.5. A21C C30U C31G C33U C61A: the yeast fitness is at most 0.5.

With A21C A65U G68C, the yeast fitness is at most 0.5. As for A21C G52A, the yeast fitness is 0.636. On to A21C G52C, for which the yeast fitness came out at 0.511. On to A21C G38C G63C A70U, for which the yeast fitness was at most 0.5. Consider A21C G25C U26G A70C, for which the yeast fitness was at most 0.5. On to A21C G58C C60U C66G, for which the yeast fitness was at most 0.5. Consider A21C C46A, for which the yeast fitness stood at 0.995. A21C G23A C24U C31U C49U: the yeast fitness was at most 0.5.

As for A21C C27A C33U A69C, the yeast fitness came out at 0.625. Consider A21C C27G U28A C29U C34U A57G G58C, for which the yeast fitness was at most 0.5. The value for A21C A57G A69G was at most 0.5; that for A21C C33U C55U A57C C61A was at most 0.5; that for A21C G63A was 0.88. Consider A21C C46G C55U, for which the yeast fitness worked out at 0.523.

In the case of A21C C31A A65C, the yeast fitness is at most 0.5. A21C C27U C55G: the yeast fitness turned out to be 0.617. Turning to A21C C24G A65C G67C, the yeast fitness is 0.718. For A21C C30A A43G C61U, the yeast fitness was at most 0.5. Consider A21C C55U A69C, for which the yeast fitness is at most 0.5. With A21C C29A G52A C61U, the yeast fitness is at most 0.5. A21C C34G C46U: the yeast fitness was at most 0.5.

For A21C C34G C46A, the yeast fitness is at most 0.5. As to A21C C61U, the yeast fitness worked out at 0.679. As to A21C C30G C55G A70G, the yeast fitness stood at 0.532. Turning to A21C U26G U35A A40U, the yeast fitness was at most 0.5.

With A21C C29U, the yeast fitness is 0.824. For A21C C27U C49U, the yeast fitness stood at 0.679.

On to A21C G48A C55U A65C, for which the yeast fitness was at most 0.5.

As to A21C C24A U54A A70C, the yeast fitness is at most 0.5. Consider A21C A65U G67A, for which the yeast fitness was 0.543. Turning to A21C G39C A42U G48C, the yeast fitness is at most 0.5. Regarding A21C C31G C33G G44A C66U, the yeast fitness was 0.526. Then A21C G39A G52C C62U, with at most 0.5. The value for A21C G38C G44C was 0.544.

For the variant A21C C30U G38A, the yeast fitness was at most 0.5.
